Screening results deposited in PubChem BioAssay by The Scripps Research Institute Molecular Screening Center.
TAAR1 antag – human TAAR1 antagonism; inhibition, % at 3 µM; Q96RJ0; 360,000 tested, 1.5% active; CHO RD-HGA16 TAAR1, Fluo-8 calcium fluorescence, antagonist; AID 624466;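 active = inhibition above a per-plate cutoff, the mean inhibition of test compounds on that plate plus 3 SD, cut at about 49% in these data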
Target sequence (Q96RJ0 whole entry, looked up): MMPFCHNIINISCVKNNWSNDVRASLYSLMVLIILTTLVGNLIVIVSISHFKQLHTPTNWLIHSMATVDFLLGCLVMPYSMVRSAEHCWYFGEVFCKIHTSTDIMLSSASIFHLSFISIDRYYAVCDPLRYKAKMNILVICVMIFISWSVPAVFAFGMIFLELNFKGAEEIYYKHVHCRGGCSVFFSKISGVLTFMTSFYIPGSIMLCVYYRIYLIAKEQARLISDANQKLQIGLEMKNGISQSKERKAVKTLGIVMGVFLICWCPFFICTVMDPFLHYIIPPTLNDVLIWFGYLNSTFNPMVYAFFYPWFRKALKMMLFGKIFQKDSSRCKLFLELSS
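Material: CHO RD-HGA16 cells bearing hTAAR1; compound dosing: one-point dosing, 3 µM nominal final; schedule: dye loading 75 min at 37 °C, then 30 min room temperature; measured by: calcium fluorescence with Fluo-8; control set: vehicle and agonist controls; replication: n of 1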
TAAR1 agonist – agonists of human TAAR1; CHO RD-HGA16 TAAR1, Fluo-8 calcium fluorescence; vehicle wells 0%, saturating PEA agonist 100%; activation, % at 3 µM; 360,000 tested, 0.99% active; AID 624467;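 active = activation above the mean activation of all test compounds in the run plus 3 SD, cut at about 38% in these data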
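Test system: RD-HGA16 (CHO) cells co-expressing Gα16 and hTAAR1 / Benchmarks: DMSO vehicle as 0%, PEA at EC100 as 100% / Repeats: no replicates (n 1) / Measure: % activation from peak over basal fluorescence ratio, DMSO-to-PEA scaled / Timing: 17-24 h plating, Fluo-8 75 min 37 °C, 30 min RT / Technique: kinetic Fluo-8 calcium fluorescence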
CHO parental Ca – counter-screen: ATP calcium response change in parental CHO cells; parental CHO-K1, ATP-induced calcium, Fluo-8 fluorescence; inhibition, % at 5.6 µM; 330,000 tested, 0.63% active; AID 463079;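 active = inhibition above that plate's mean sample inhibition plus 3 SD, cut at about 26% in these data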
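Material: Parental CHO cells | Reagent: ATP | Compound dosing: Single nominal dose of 5.6 µM per compound | Detection: Intracellular calcium via Fluo-8 no-wash fluorescent dye | Read-out: % inhibition of ATP-induced calcium mobilization | Benchmarks: Low control ATP plus DMSO, high control DMSO only | Replicates: Singlicate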
GPR7 antag – blocks human GPR7 receptor signaling; AID 1861; inhibition, % at 4.4 µM; GPR7-expressing cells, fluorescence antagonist assay; 290,000 tested, 1.1% active; in the data active = inhibition above about 16%, passing the limit was not always enough;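 note: cells stimulated with the agonist NPW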
Target sequence (P48145 whole entry, looked up): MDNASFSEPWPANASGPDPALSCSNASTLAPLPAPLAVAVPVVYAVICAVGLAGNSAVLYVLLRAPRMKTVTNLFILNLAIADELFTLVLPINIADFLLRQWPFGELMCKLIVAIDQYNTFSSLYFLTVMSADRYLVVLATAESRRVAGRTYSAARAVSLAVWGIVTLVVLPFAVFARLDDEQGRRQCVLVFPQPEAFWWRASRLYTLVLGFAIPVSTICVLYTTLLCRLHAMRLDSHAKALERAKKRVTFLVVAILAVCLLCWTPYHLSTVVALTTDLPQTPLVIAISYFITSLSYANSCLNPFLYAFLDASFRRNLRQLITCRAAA
OX1R antag-1 – blocks the human orexin 1 receptor | O43613 | 330,000 tested, 1.8% active | inhibition, % at 6.6 µM | OX1R-expressing cells, FRET antagonist read-out; in the data active = inhibition mostly above about 38%, no sharp cut-off; inactive = mostly below about 40%
OX1R antag-2 – human HCRTR1 antagonism; O43613; CHO/OX1R cells, Fluo-8 calcium fluorescence, orexin A; inhibition, % at 5 µM; 330,000 tested, 0.43% active;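 active = inhibition above its plate's threshold, mean inhibition of all tested compounds on the plate plus 3 SD, cut at about 37% in these data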
A number is an active result. This is a sample that favours compounds with a hit; in the whole collection about 4.6% have one here.

For COc1ccc(/C=N\NC(=O)c2c(C)nc3ccc(Br)cn23)cc1 the results were TAAR1 antag inactive, TAAR1 agonist inactive, CHO parental Ca inactive, GPR7 antag inactive, OX1R antag-1 inactive and OX1R antag-2 inactive.
CCN(CC)c1ccc(NC(=O)Nc2ccccc2)cc1 was read as TAAR1 antag 50, TAAR1 agonist inactive, CHO parental Ca inactive, GPR7 antag inactive, OX1R antag-1 inactive and OX1R antag-2 inactive.
Screening CCOC(=O)C1=C(CC)Nc2ccccc2N=C1NC(=O)CCNC(C)=O returned TAAR1 antag inactive, TAAR1 agonist inactive, CHO parental Ca inactive, GPR7 antag inactive, OX1R antag-1 inactive and OX1R antag-2 inactive.
COc1cc(OC)cc(C(=O)N[C@H](C(=O)OCC(=O)Nc2cccc(F)c2)C(C)C)c1 was read as TAAR1 antag inactive, TAAR1 agonist inactive, CHO parental Ca inactive, GPR7 antag 21, OX1R antag-1 inactive and OX1R antag-2 inactive.
`O=C(O)c1ccc2c(c1)S(=O)(=O)c1ccccc1C2=O` gave GPR7 antag inactive.
`CCOC(=O)C1CCCN(C(=O)c2ccc(F)c(Cl)c2)CC1` (stereo not given) gave TAAR1 antag inactive and TAAR1 agonist inactive.
`COc1c2c(cc3c1c(=O)c1ccccc1n3C)OCO2` gave TAAR1 antag inactive and TAAR1 agonist inactive.
`COc1ccc(C)cc1NC(=O)CCNS(=O)(=O)c1cccc2nonc12` gave TAAR1 antag inactive, TAAR1 agonist inactive, CHO parental Ca inactive, GPR7 antag inactive, OX1R antag-1 71 and OX1R antag-2 inactive.
Screening Cc1ccc(-c2nnc(Nc3ccc4c(c3)OCO4)c3ccccc23)cc1S(=O)(=O)NC(C)C returned TAAR1 antag inactive, TAAR1 agonist inactive, CHO parental Ca 31.1, GPR7 antag inactive, OX1R antag-1 inactive and OX1R antag-2 inactive.
For COC(=O)c1cc(S(=O)(=O)NCc2cccc(Br)c2)c[nH]1 the results were TAAR1 antag inactive, TAAR1 agonist inactive, CHO parental Ca inactive, GPR7 antag inactive, OX1R antag-1 inactive and OX1R antag-2 inactive.
`O=C(O)c1ccc(Sc2nnc3ccccn23)c([N+](=O)[O-])c1` gave TAAR1 antag inactive, TAAR1 agonist inactive, CHO parental Ca inactive, GPR7 antag inactive, OX1R antag-1 72 and OX1R antag-2 inactive.
`O=C(NCC[C@H]1CC[C@@H](NC(=O)C2CCC2)[C@@H](CO)O1)c1cc(Cl)cc(Cl)c1` gave TAAR1 antag inactive and TAAR1 agonist inactive.
Screening Cc1[nH]c2ccccc2c1SCC(=O)O returned TAAR1 antag inactive, TAAR1 agonist inactive, CHO parental Ca inactive, GPR7 antag inactive, OX1R antag-1 inactive and OX1R antag-2 inactive.
`N#C/C(=C/c1ccc(Sc2nc3ccccc3[nH]2)o1)c1cccc(Br)c1` gave TAAR1 antag inactive, TAAR1 agonist inactive, CHO parental Ca inactive, GPR7 antag inactive, OX1R antag-1 79.9 and OX1R antag-2 inactive.
CCOc1ccccc1CNC(=O)c1c([N+](=O)[O-])c(C)nn1C was read as TAAR1 antag inactive, TAAR1 agonist inactive, CHO parental Ca inactive, GPR7 antag inactive, OX1R antag-1 inactive and OX1R antag-2 inactive.
`CCCCS(=O)(=O)/C=C\C=C/S(=O)(=O)CCCC` gave CHO parental Ca inactive, GPR7 antag 40.3, OX1R antag-1 inactive and OX1R antag-2 inactive.
COc1ccc(NC(=O)c2cc(Br)ccc2Cl)c([N+](=O)[O-])c1 was read as TAAR1 antag inactive, TAAR1 agonist inactive, CHO parental Ca 31.5, GPR7 antag inactive, OX1R antag-1 inactive and OX1R antag-2 inactive.
`COc1ccc(NS(=O)(=O)c2cccc(C(=O)N/N=C/c3ccc4c(c3)OCCO4)c2)cc1` gave TAAR1 antag inactive, TAAR1 agonist inactive, CHO parental Ca inactive, GPR7 antag inactive, OX1R antag-1 inactive and OX1R antag-2 inactive.
`CCOc1ccc(NC(=O)CN(C)C(=O)CCNC(=O)c2ccco2)cc1OCC` gave TAAR1 antag inactive, TAAR1 agonist inactive, CHO parental Ca inactive, OX1R antag-1 inactive and OX1R antag-2 inactive.
CCC(C)NC(=O)c1ccc2c(c1)S(=O)(=O)c1ccccc1C2=O (stereo not given) was read as TAAR1 antag inactive, TAAR1 agonist inactive and GPR7 antag inactive.
Screening O=C(CN1CCN(S(=O)(=O)N2CCCCC2)CC1)Nc1ccc(Cl)c(Cl)c1 returned TAAR1 antag inactive, TAAR1 agonist inactive, CHO parental Ca 32, GPR7 antag inactive, OX1R antag-1 inactive and OX1R antag-2 inactive.
O=C(COC(=O)c1cccnc1Nc1ccccc1F)NCCN1C(=O)CSC1=O was read as TAAR1 antag inactive, TAAR1 agonist inactive, CHO parental Ca inactive, GPR7 antag inactive, OX1R antag-1 55 and OX1R antag-2 inactive.
For COCCn1c(=O)sc2ccccc2c1=O the results were TAAR1 antag inactive, TAAR1 agonist inactive, CHO parental Ca inactive, GPR7 antag inactive, OX1R antag-1 inactive and OX1R antag-2 inactive.
`O=C(/C=C/Nc1ccccc1)c1ccc(Oc2ncccn2)cc1` gave TAAR1 antag inactive, TAAR1 agonist 43, CHO parental Ca inactive, GPR7 antag inactive, OX1R antag-1 inactive and OX1R antag-2 inactive.
For Cc1ccc(NC(=O)CCSc2ccccn2)cc1 the results were TAAR1 antag inactive, TAAR1 agonist inactive, CHO parental Ca inactive, GPR7 antag inactive, OX1R antag-1 inactive and OX1R antag-2 inactive.
COc1ccc(NC(=O)CSc2nnc3ccc(-c4cccnc4)nn23)cc1 was read as TAAR1 antag inactive, TAAR1 agonist inactive, CHO parental Ca inactive, OX1R antag-1 63 and OX1R antag-2 inactive.
For CSc1nc2ccc(NC(=O)c3cccs3)cc2s1 the results were TAAR1 antag inactive, TAAR1 agonist inactive, CHO parental Ca inactive, OX1R antag-1 37 and OX1R antag-2 inactive.
For O=C(CCN1C(=O)c2ccc([N+](=O)[O-])cc2C1=O)Nc1nccs1 the results were TAAR1 antag inactive, TAAR1 agonist inactive, CHO parental Ca inactive, GPR7 antag inactive, OX1R antag-1 72 and OX1R antag-2 inactive.
Screening CCN(CC)c1ccc2c(C)c(Cl)c(=O)oc2c1 returned TAAR1 antag inactive, TAAR1 agonist inactive, CHO parental Ca inactive, GPR7 antag inactive, OX1R antag-1 inactive and OX1R antag-2 inactive.
Screening O=C(CC(NC(=O)OCc1ccccc1)C(=O)OCc1ccccc1)OCc1ccccc1 (stereo not given) returned TAAR1 antag 59 and TAAR1 agonist inactive.
For COc1cccc(CC2(CO)CCCN(Cc3cc4ccccc4[nH]3)C2)c1 (stereo not given) the results were TAAR1 antag inactive, TAAR1 agonist inactive, CHO parental Ca inactive, GPR7 antag inactive, OX1R antag-1 inactive and OX1R antag-2 inactive.
`COC(=O)c1ccc(CSc2nc3ccccc3c(=O)n2Cc2ccco2)o1` gave TAAR1 antag 60, TAAR1 agonist inactive, CHO parental Ca 37, GPR7 antag inactive, OX1R antag-1 inactive and OX1R antag-2 50.
